Measurements from ChEMBL document CHEMBL5620437, “Discovery of Conformationally Constrained ALK2 Inhibitors” (J Med Chem, 2024).
Active and inactive are the calls of the source. The calls are words filed in the database; no cut-off is given here.

How the values were obtained:
[1] = Apparent permeability across apical to basolateral side in human Caco-2 cells incubated for 2 hrs by LC/MS analysis; format: ADME, cell-based
How it was run: (§1)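 Caco-2 (C2BBE1) cells seeded 40,000/well on 1.0 μm PET inserts, grown 21–22 days; HBSS with 10 mM HEPES, 15 mM glucose, pH 7.4. Compound 5 μM in donor (0.1% DMSO), receiver with 1% BSA; 2 h at 37 °C shaking. Metoprolol, atenolol, Lucifer yellow, digoxin controls. LC/MS peak areas; two technical replicates; efflux ratio = Papp B-A / Papp A-B.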

[2] = Metabolic stability in human liver microsome at 1 uM in presence of NADPH-regeneration system incubated for 60 mins by LC/MS analysis; format: ADME; details: liver microsomes, read-out: Stability
How it was run: (§2)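 Compound 1 μM final (0.1% DMSO) in 0.1 M potassium phosphate pH 7.4 with male CD-1 mouse or pooled human liver microsomes at 0.5 mg/mL protein plus NADPH-regeneration mix. Sampled at 0 and 60 min at 37 °C, in duplicate. Parent remaining by LC/MS peak area.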

[3] = Drug concentration in NOD-SCID mouse plasma at 25 mg/kg, po measured at 24 hrs by LC-MS/MS analysis; format: ADME, organism-based
How it was run: (§3)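 Male NOD-SCID mice given 25 mg/kg orally in 5% DMSO, 47.5% PEG, 47.5% deionized water with 10% Tween80. Plasma drug levels measured at 0.5, 1, 2, 6 and 24 h; demethylated metabolites also quantified.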

[4] = Drug concentration in NOD-SCID mouse plasma at 25 mg/kg, po measured at 6 hrs by LC-MS/MS analysis; format: ADME, organism-based; how it was run: as §3
[5] = Drug concentration in NOD-SCID mouse plasma at 25 mg/kg, po measured at 1 hrs by LC-MS/MS analysis; format: ADME, organism-based; how it was run: as §3
[6] = Apparent permeability across basolateral to apical side in human Caco-2 cells incubated for 2 hrs by LC/MS analysis; format: ADME, cell-based; how it was run: as §1
[7] = Dissociation constant, pKa of compound; format: physicochemical
[8] = target: T1, Activin receptor type-1 (Homo sapiens, UniProt Q04771); assay: Inhibition of N-terminal GST-his6 tagged human recombinant ALK2 (145 to 509 residues) expressed in Sf9 insect cells in presence of ATP by radiometric kinase assay
T1 sequence (Q04771 whole entry): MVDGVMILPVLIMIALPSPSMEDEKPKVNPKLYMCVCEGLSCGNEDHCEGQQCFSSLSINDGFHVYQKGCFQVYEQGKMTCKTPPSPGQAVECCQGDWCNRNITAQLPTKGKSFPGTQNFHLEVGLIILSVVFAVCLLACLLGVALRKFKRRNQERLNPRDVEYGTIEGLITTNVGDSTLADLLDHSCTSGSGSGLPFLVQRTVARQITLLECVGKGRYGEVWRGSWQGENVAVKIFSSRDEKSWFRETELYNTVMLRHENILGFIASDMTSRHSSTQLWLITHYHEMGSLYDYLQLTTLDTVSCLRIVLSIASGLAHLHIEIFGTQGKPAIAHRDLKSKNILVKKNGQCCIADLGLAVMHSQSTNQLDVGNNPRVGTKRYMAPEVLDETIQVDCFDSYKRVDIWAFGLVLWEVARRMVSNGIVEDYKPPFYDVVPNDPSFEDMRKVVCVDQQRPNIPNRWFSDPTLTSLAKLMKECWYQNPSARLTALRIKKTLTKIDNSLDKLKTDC

[9] = Drug concentration in NOD-SCID mouse plasma at 25 mg/kg, po measured at 2 hrs by LC-MS/MS analysis; format: ADME, organism-based; how it was run: as §3
[10] = Ratio of drug concentration in brain to plasma in NOD-SCID mouse brain at 10 mg/kg, po measured at 4 hrs by LC-MS/MS analysis; format: ADME, organism-based; details: read-out: BPR
How it was run: (§4)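 Male NOD-SCID mice dosed orally at 10 mg/kg. Plasma and brain concentrations of parent and demethylated metabolites measured at 2 and 4 h. Kp = Cbrain/Cplasma at 4 h.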

[11] = Metabolic stability in CD-1 mouse liver microsome at 1 uM in presence of NADPH-regeneration system incubated for 60 mins by LC/MS analysis; format: ADME; details: liver microsomes, read-out: Stability; how it was run: as §2
[12] = Drug concentration in NOD-SCID mouse plasma at 10 mg/kg, po measured at 2 hrs by LC-MS/MS analysis; format: ADME, organism-based; how it was run: as §4
[13] = Drug concentration in NOD-SCID mouse plasma at 10 mg/kg, po measured at 4 hrs by LC-MS/MS analysis; format: ADME, organism-based; how it was run: as §4
[14] = Drug concentration in NOD-SCID mouse brain at 10 mg/kg, po measured at 4 hrs by LC-MS/MS analysis; format: ADME, organism-based; details: read-out: Ct; how it was run: as §4
[15] = target: T1, Activin receptor type-1; assay: Inhibition of ALK2 in human HEK293 cells using NanoGlo as substrate incubated for 2 hrs by NanoBRET assay; format: cell-based
[16] = Drug concentration in NOD-SCID mouse plasma at 25 mg/kg, po measured at 0.5 hrs by LC-MS/MS analysis; format: ADME, organism-based; how it was run: as §3
[17] = Drug concentration in NOD-SCID mouse brain at 10 mg/kg, po measured at 2 hrs by LC-MS/MS analysis; format: ADME, organism-based; details: read-out: Ct; how it was run: as §4
[18] = target: Epithelial discoidin domain-containing receptor 1 (Homo sapiens) (UniProt Q08345); assay: Inhibition of human recombinant DDR1 (492 to end residues) using KKKSPGEYVNIEF as substrate at 1 uM incubated for 40 mins by scintillation based radiometric LeadHunter assay relative to control
Epithelial discoidin domain-containing receptor 1 (Homo sapiens), sequence (Q08345 whole entry, the tested form may be a part): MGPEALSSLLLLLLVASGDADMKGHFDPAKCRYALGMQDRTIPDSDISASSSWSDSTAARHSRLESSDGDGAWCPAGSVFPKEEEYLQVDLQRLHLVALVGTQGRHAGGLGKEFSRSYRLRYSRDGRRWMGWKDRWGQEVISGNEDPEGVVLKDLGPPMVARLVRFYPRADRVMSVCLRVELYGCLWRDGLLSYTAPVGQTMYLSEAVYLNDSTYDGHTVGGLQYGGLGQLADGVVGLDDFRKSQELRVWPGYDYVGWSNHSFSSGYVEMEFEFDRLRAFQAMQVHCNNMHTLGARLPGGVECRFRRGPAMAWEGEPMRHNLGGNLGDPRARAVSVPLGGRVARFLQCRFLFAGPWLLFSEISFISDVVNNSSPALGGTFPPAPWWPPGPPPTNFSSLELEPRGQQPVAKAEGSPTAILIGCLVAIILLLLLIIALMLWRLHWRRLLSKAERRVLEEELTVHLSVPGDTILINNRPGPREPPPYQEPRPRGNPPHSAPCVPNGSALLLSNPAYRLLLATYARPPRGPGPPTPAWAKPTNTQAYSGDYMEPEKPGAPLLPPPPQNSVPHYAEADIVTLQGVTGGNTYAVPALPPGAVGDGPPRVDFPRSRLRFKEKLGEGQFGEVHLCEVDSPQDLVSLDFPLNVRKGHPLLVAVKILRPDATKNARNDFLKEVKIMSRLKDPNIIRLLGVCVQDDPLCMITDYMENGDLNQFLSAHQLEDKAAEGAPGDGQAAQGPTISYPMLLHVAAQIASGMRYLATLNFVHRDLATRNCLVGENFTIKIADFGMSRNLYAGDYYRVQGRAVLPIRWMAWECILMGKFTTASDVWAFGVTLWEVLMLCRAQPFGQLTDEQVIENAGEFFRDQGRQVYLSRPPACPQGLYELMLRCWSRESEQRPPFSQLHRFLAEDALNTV

[19] = target: TRAF2 and NCK-interacting protein kinase (Homo sapiens) (UniProt Q9UKE5); assay: Inhibition of human recombinant TNIK (1 to 367 residues) using RLGRDKYKTLRQI as substrate at 1 uM incubated for 40 mins by scintillation based radiometric LeadHunter assay relative to control
TRAF2 and NCK-interacting protein kinase (Homo sapiens), sequence (Q9UKE5 whole entry, looked up, the tested form may be a part): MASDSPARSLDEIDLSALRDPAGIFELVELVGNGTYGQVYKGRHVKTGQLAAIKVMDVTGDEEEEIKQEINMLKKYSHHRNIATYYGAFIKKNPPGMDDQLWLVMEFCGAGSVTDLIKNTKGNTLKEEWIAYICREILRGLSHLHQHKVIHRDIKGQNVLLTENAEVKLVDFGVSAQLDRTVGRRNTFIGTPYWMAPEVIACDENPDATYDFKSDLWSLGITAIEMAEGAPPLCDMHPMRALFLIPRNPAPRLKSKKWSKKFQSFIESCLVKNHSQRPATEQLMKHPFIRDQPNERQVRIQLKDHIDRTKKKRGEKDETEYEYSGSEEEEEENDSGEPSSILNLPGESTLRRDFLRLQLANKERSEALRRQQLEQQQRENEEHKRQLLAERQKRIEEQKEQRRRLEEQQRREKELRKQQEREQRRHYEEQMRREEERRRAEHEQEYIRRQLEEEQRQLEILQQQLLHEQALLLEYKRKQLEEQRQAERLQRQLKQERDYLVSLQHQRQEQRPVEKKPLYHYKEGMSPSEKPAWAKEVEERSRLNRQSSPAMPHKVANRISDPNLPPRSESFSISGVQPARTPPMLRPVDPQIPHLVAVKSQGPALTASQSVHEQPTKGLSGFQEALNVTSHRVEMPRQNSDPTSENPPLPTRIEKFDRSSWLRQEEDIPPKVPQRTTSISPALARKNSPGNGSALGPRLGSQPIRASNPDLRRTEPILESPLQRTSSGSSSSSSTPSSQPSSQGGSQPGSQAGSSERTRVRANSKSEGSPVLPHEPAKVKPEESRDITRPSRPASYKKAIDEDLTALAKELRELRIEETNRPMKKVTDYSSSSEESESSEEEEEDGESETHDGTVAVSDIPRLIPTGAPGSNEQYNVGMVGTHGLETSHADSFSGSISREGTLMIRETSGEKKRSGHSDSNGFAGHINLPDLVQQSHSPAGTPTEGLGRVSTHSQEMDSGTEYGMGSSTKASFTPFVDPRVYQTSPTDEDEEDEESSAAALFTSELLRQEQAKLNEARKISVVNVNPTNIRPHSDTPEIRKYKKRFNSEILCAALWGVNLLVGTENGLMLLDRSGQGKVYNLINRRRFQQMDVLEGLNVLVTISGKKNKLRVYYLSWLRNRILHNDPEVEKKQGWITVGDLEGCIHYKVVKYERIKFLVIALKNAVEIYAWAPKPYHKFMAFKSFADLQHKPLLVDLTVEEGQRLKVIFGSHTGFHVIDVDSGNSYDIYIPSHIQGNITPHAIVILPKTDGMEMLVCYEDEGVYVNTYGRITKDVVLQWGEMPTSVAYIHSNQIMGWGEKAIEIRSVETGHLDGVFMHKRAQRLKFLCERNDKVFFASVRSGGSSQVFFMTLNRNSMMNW

[20] = target: TRAF2 and NCK-interacting protein kinase (Homo sapiens) (UniProt Q9UKE5); assay: Inhibition of human recombinant TNIK (1 to 367 residues) using RLGRDKYKTLRQI as substrate incubated for 40 mins by scintillation based radiometric LeadHunter assay
[21] = target: Receptor-interacting serine/threonine-protein kinase 2 (Homo sapiens) (UniProt O43353); assay: Inhibition of human recombinant RIPK2 (1 to 299 residues) incubated for 120 mins in presence of ATP by scintillation based radiometric LeadHunter assay
Receptor-interacting serine/threonine-protein kinase 2 (Homo sapiens), sequence (O43353 whole entry, the tested form may be a part): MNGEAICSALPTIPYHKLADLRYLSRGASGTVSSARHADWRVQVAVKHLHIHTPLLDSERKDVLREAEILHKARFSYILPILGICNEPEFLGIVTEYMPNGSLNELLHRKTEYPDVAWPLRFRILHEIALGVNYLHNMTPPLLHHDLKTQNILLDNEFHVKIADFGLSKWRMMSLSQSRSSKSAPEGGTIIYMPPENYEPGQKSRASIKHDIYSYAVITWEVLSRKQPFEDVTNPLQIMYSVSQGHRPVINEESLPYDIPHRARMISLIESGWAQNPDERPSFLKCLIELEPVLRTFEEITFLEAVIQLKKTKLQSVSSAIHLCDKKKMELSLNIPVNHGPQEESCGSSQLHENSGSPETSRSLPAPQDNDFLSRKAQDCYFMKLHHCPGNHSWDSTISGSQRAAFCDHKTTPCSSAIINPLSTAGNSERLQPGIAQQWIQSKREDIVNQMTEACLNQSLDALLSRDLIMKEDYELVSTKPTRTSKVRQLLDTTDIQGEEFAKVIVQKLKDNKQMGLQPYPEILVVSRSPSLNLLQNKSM

[22] = target: Epithelial discoidin domain-containing receptor 1 (Homo sapiens) (UniProt Q08345); assay: Inhibition of human recombinant DDR1 (492 to end residues) using KKKSPGEYVNIEF as substrate incubated for 40 mins by scintillation based radiometric LeadHunter assay
[23] = target: Tyrosine-protein kinase Lyn (Homo sapiens) (UniProt P07948); assay: Inhibition of full length human recombinant LYN (1 to 367 residues) using poly Glu as substrate incubated for 40 mins by scintillation based radiometric LeadHunter assay
Tyrosine-protein kinase Lyn (Homo sapiens), sequence (P07948 2-512 limits assumed): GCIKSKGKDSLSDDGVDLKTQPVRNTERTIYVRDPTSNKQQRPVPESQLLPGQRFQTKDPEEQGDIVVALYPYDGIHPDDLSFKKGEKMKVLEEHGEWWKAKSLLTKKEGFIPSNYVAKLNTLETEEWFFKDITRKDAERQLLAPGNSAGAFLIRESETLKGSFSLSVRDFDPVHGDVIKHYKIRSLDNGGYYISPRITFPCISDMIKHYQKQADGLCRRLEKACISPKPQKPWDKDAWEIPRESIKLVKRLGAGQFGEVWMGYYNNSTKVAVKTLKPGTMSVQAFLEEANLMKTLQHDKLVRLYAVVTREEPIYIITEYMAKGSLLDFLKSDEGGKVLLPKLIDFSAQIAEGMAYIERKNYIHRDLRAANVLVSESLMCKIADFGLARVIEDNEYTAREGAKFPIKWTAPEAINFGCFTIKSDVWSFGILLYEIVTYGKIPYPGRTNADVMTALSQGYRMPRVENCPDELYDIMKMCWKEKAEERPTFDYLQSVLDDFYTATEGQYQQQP

[24] = test system: Epidermal growth factor receptor (Homo sapiens), P00533 [L861Q]; assay: Inhibition of human EGFR L861Q mutant (696 to end residues) using poly Glu as substrate incubated for 40 mins by scintillation based radiometric LeadHunter assay
[25] = target: Protein-tyrosine kinase 6 (Homo sapiens) (UniProt Q13882); assay: Inhibition of full length human recombinant BRK using poly Glu as substrate incubated for 40 mins by scintillation based radiometric LeadHunter assay
Protein-tyrosine kinase 6 (Homo sapiens), sequence (Q13882 whole entry, looked up): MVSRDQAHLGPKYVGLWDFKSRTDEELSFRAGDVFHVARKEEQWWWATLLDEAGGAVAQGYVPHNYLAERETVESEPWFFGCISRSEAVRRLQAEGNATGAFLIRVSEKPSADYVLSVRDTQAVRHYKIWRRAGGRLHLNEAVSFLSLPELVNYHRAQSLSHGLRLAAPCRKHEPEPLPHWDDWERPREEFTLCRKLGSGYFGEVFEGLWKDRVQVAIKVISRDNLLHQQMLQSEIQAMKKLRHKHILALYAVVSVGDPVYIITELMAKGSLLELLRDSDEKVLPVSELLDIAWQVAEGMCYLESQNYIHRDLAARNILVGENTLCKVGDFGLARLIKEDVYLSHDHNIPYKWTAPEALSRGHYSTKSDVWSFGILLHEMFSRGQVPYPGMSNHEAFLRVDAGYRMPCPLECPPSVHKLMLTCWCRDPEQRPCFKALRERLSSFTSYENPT

[26] = test system: Epidermal growth factor receptor (Homo sapiens), P00533 [L858R]; assay: Inhibition of human EGFR L858R mutant (696 to end residues) using poly Glu as substrate incubated for 40 mins by scintillation based radiometric LeadHunter assay
Epidermal growth factor receptor (Homo sapiens), P00533 [L858R], sequence (P00533 whole entry L858R): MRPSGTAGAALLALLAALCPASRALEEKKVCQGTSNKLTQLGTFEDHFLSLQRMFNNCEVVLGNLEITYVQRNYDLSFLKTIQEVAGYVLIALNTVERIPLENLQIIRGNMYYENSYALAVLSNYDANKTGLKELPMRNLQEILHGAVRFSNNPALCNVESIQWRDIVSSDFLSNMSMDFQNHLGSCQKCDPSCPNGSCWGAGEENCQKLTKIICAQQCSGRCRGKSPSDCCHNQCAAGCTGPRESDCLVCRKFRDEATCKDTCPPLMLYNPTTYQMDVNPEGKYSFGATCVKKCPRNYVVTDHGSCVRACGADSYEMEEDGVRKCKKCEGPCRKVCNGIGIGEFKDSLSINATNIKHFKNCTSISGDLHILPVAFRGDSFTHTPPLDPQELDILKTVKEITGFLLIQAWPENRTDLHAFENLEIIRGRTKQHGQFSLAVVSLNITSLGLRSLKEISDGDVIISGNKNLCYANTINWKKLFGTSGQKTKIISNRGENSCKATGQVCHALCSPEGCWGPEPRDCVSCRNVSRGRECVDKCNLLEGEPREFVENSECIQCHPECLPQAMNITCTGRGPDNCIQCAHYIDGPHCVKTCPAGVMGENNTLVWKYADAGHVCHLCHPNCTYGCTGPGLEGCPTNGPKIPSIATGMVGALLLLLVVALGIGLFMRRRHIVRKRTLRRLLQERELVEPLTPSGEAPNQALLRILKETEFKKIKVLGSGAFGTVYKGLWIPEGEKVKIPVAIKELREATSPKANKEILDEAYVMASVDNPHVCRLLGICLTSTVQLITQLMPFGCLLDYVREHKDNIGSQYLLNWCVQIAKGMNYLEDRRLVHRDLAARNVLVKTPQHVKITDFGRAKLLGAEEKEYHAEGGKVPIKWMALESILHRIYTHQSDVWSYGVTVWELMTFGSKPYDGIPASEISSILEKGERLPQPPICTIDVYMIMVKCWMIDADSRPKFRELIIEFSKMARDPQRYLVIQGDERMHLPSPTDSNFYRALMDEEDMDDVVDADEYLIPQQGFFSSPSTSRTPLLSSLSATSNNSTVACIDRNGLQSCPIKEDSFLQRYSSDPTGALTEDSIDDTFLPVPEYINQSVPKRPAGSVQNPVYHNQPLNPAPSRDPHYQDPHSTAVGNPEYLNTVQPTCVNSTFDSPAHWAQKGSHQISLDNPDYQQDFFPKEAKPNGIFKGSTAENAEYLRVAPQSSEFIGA

Row | Structure (SMILES) | Papp A→B at 2 h [1] | remaining at 1 h, 1 µM [2] | concentration at 24 h [3] | concentration at 6 h [4] | concentration at 1 h [5] | Papp B→A at 2 h [6] | pKa [7] | IC50 [8] | concentration at 2 h [9] | Kp at 4 h [10] | remaining at 1 h, 1 µM [11] | concentration at 2 h [12] | concentration at 4 h [13] | concentration at 4 h [14] | IC50 [15] | concentration at 0.5 h [16] | concentration at 2 h [17] | further results
1 | COc1cc(-c2cncc3c2CN(C)Cc2cc(N4CCN(C)CC4)ccc2-3)cc(OC)c1OC | 1.5 ×10⁻⁶ cm/s | 58.3% | 17 nM | 300 nM | 254 nM | 2.5 ×10⁻⁶ cm/s | 8.12 | 7 nM | 277 nM | 75.6 | 65% | 75 nM | 43 nM | 3250 nM | 18 nM | 134 nM | 4130 nM | –
2 | COc1cc(-c2cncc(-c3ccc(N4CCNCC4)cc3)c2C)cc(OC)c1OC | – | – | 1540 nM | 13400 nM | 4280 nM | – | 8.6 | – | 7490 nM | 0.3 | – | 5250 nM | 2680 nM | 888 nM | – | 3020 nM | 2320 nM | inhibition [18]: 100%; inhibition [19]: 100%
3 | COc1cc(-c2cncc3c2oc2cc(N4CCN(C)CC4)ccc23)cc(OC)c1OC | 4 ×10⁻⁶ cm/s | 37.4% | – | – | – | 2.5 ×10⁻⁶ cm/s | – | 609 nM | – | – | 9.5% | – | – | – | > 10000 nM | – | – | –
4 | COc1cc(-c2cncc3c2CCOc2cc(N4CCNCC4)ccc2-3)cc(OC)c1OC | 5.3 ×10⁻⁶ cm/s | 66.5% | 63 nM | 1890 nM | 1070 nM | 11.6 ×10⁻⁶ cm/s | – | 2 nM | 1120 nM | – | 70.9% | – | – | – | 6 nM | 729 nM | – | –
5 | COc1cc(-c2cncc3c2CCOc2cc(N4CCN(C)CC4)ccc2-3)cc(OC)c1OC | 13.9 ×10⁻⁶ cm/s | 21.2% | – | 2230 nM | 5050 nM | 11.5 ×10⁻⁶ cm/s | 8.54 | 2 nM | 3530 nM | 3.7 | 10.3% | 980 nM | 393 nM | 1470 nM | 15 nM | 3650 nM | 2410 nM | –
6 | COc1cc(-c2cncc3c2COCc2cc(N4CCN(C)CC4)ccc2-3)cc(OC)c1OC | 16.5 ×10⁻⁶ cm/s | 29.7% | – | – | – | 13.6 ×10⁻⁶ cm/s | – | 3 nM | – | – | 4.3% | – | – | – | 7 nM | – | – | –
7 | COc1cc(-c2cncc3c2COc2cc(N4CCN(C)CC4)ccc2-3)cc(OC)c1OC | 8.3 ×10⁻⁶ cm/s | 34.8% | – | – | – | 9 ×10⁻⁶ cm/s | – | 13 nM | – | – | 0.9% | – | – | – | 45 nM | – | – | –
8 | COc1cc(-c2cncc3c2CN(C)Cc2cc(N4CCNCC4)ccc2-3)cc(OC)c1OC | 0.8 ×10⁻⁶ cm/s | 73.2% | 336 nM | 1260 nM | 466 nM | 4.2 ×10⁻⁶ cm/s | – | 3 nM | 523 nM | – | 98.6% | – | – | – | 11 nM | 323 nM | – | inhibition [20]: Active; inhibition [21]: Active; inhibition [22]: Active; inhibition [23]: Active; inhibition [24]: Active; inhibition [25]: Active; inhibition [26]: Active
9 | COc1cc(-c2cncc3c2COCc2cc(N4CCNCC4)ccc2-3)cc(OC)c1OC | 4.2 ×10⁻⁶ cm/s | 62.3% | – | – | – | 9.4 ×10⁻⁶ cm/s | – | 2 nM | – | – | 75.7% | – | – | – | 5 nM | – | – | –
